Screens as filed in PubChem.
This is one part of a sample in which hits are shown more often than they occur.
FLuc inhib CS – Photinus pyralis luciferase inhibition counter-screen. hit rate 1.5% among 200,000. AID 1006. P08659. inhibition, % at 10 µM. ATPLite firefly luciferase biochemical luminescence, 10 min;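 active = inhibition above about 50% when tested at 10 µM, limit read from the data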
ABCB1 inh – blocks JC-1 efflux by human ABCB1 transporter; P08183; CCRF-Adr cells, flow cytometry; inhibition, % at 6.6 µM; hit rate 0.067% among 190,000; AID 1326; in the data active = inhibition above about 40%;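 also: 0% = vehicle and 100% = reference inhibitor; higher value means more JC-1 retained so stronger ABCB1 efflux block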
ABCG2 inh – inhibitors of human ABCG2 transporter, ABCB1 counter-screen; hit rate 0.1% among 190,000; inhibition, % at 6.6 µM; IgMXP3 cells, JC-1 efflux, flow cytometry; Q9UNQ0;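 active = inhibition above 80%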;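 also: 0% = DMSO and 100% = nicardipine control wells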
Target sequence (Q9UNQ0 whole entry, looked up): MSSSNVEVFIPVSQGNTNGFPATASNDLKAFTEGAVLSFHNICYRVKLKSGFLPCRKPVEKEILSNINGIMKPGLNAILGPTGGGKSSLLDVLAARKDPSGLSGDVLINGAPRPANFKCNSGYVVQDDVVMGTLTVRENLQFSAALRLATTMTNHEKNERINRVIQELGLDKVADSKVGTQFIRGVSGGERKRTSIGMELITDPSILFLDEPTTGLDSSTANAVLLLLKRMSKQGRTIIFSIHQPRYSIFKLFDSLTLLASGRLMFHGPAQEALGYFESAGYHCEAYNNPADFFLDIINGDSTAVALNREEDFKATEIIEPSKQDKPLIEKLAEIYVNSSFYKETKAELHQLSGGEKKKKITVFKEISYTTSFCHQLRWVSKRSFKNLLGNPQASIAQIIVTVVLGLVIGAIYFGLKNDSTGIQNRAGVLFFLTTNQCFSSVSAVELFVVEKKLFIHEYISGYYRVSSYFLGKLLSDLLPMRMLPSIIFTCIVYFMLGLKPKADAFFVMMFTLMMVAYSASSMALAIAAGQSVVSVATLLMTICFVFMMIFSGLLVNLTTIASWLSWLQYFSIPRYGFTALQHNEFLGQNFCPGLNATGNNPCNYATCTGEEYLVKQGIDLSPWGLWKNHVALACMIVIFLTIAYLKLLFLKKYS
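Assay system – ABCG2 IgMXP3 and barcoded ABCB1 CCRF-Adr cell mix · Input – 3 million cells/mL in well · Reagent – JC-1 fluorescent substrate · Compound – single test compound dose, 6.6 µM final · Timing – 10 min exposure at 25 °C with rotation, no wash · Detection – flow cytometry of retained JC-1 fluorescence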
FLuc act counter – affects firefly luciferase, flagging false hits in luciferase stimulation screens | P08659 | ATPlite luciferase biochemical, luminescence, 10 min; 0 = ATP-free wells, 1 = DMSO control | 200,000 tested, under 10 active | activation factor at 10 µM;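 active = luciferase activation factor, scaled between plate controls, of at least 2 with compound at 10 µM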
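test system = cell-free luciferase reagent | medium = PBS as buffer for the ATP substrate | dosing = test compounds dosed from 2 mM stocks in 100% DMSO | incubation = 10 min at ambient temperature | detection = luminescence measurement of luciferase light output | benchmarks = low control with PBS replacing ATP, high control enzyme plus ATP without compound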
ABCB6 inh 2 – human ABCB6 transporter inhibition; Q9NP58; hit rate 0.19% among 360,000; K562-ABCB6 porphyrin accumulation, flow cytometry, 1 h; hits give low values; fluorescence ratio to DMSO, % at 10 µM;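 active = fluorescence ratio to DMSO below 75%, the collection mean minus 3 SD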;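 also: signal is porphyrin accumulated inside mitochondria; 100% equals median channel fluorescence of DMSO control wells; lower ratio means ABCB6 inhibition with less porphyrin fluorescence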
Diaph act CS – diaphorase activation or chemical reduction counter-screen; Diaphorase/resazurin coupled assay, resorufin fluorescence, 16 min; hits give high values; 1 = vehicle wells, 0 = NADH-free wells; activation factor at 20 µM; hit rate 0.005% among 190,000;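 active = diaphorase activity raised at least twofold by the compound at 20 µM; inactive = activation factor below 2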
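Material: Purified diaphorase enzyme from Clostridium kluyveri | Buffer or medium: 50 mM HEPES pH 7.4 with 4.542 mM MgCl2, 0.005% Tween 20 | Times: 16 min enzyme reaction, ambient temperature | Signal: Red resorufin fluorescence at 544/590 nm excitation/emission | Measure: Increased resorufin signal from activators or reducing compounds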
ABCB6 blocker 1 – human ABCB6 transporter inhibition; shares compounds with ABCB6 inh 2; K562-ABCB6 porphyrin accumulation, flow cytometry, 1 h; hits give low values; ratio response (% of DMSO), % at 10 µM; 700 tested, under 10 active; AID 602430;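 active = repeat-averaged ratio response below 75% of DMSO, the collection mean minus 3 SD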;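 also: median porphyrin fluorescence at 575 nm with 488 nm excitation from mitochondria; lower ratio means less porphyrin signal so ABCB6 inhibition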
Numbers without * were called inactive; nt = not tested or not shown.

SMILES	FLuc inhib CS	ABCB1 inh	ABCG2 inh	FLuc act counter	ABCB6 inh 2	Diaph act CS	ABCB6 blocker 1
CC(=O)Nc1ccc(OC(=O)c2c(-c3ccccc3Cl)noc2C)cc1	-8	2	27	1.1	70*	0.9	99
CCCCCN(C(=O)CCC(=O)OCC(=O)Nc1cccc(CC)c1)c1c(N)n(CCCC)c(=O)[nH]c1=O	nt	nt	nt	nt	74*	nt	101
CC(=O)Nc1ccc(C(=O)Nc2ccc3c(c2)OCO3)cc1	-2	0	3	1	107	0.9	nt
O=[N+]([O-])c1ccc(NN=CC2CCCCCC2)c([N+](=O)[O-])c1	nt	nt	nt	nt	101	nt	nt
Cc1ccc(N=Nc2c(C)[nH]n(C(N)=S)c2=O)cc1C	33	0	0	0.7	94	0.9	nt
COc1cccc(C(=O)Nc2cc(NC(=O)c3cccs3)ccc2C)c1OC	nt	nt	nt	nt	98	nt	nt
Cc1nc2c(OCCC3CCCCC3)cccn2c1N(C)C(=O)CCC1CCCC1	nt	nt	nt	nt	99	nt	nt
c1ccc(COc2cccc(-c3cc4nc(NCc5ccc6c(c5)OCO6)ccn4n3)c2)cc1	nt	nt	nt	nt	68*	nt	97
COc1ccc(C(=O)Nn2c(C)nc3ccccc3c2=O)cc1	nt	nt	nt	nt	74*	nt	100
Cc1ccc(S(=O)(=O)NC(=O)C2(C)CCN2C(=O)Cc2ccc(-c3ccccc3)cc2)cc1 (centres undefined)	nt	nt	nt	nt	97	nt	102
CC(=O)NC(Cc1c[nH]c2ccccc12)C(=O)N1CCc2ccccc2C1 (centres undefined)	-4	-3	-1	1	69*	0.9	98
CCOc1cc(C(=O)N2CCN(C/C=C/c3ccccc3)CC2)cc(OCC)c1OCC	-3	1	1	1	67*	0.9	100
COC(=O)C1=CNC=C(C(=O)OC)C1c1cccc2ccccc12	nt	nt	nt	nt	71*	nt	105
COc1ccccc1N1CCN(c2ccc3ccccc3n2)CC1	nt	nt	nt	nt	94	nt	nt
COc1cc(/C=C(\C#N)c2ccccn2)cc(OC)c1O	nt	nt	nt	nt	94	nt	nt
COc1ccc(-c2cc3nc(C)c(C)c(N4CCN(C(=O)c5ccoc5)CC4)n3n2)cc1	nt	nt	nt	nt	95	nt	nt
Cc1ccccc1C(=O)N1CCN(c2ccc(NC(=O)Cc3ccccc3)cc2)CC1	nt	nt	nt	nt	97	nt	nt
COc1ccccc1Cn1nnc2c(=O)[nH]c(C3CCN(C(=O)c4ccccc4Cl)CC3)nc21	-20	0	0	1.2	99	0.8	100
O=[N+]([O-])c1ccc(NNS(=O)(=O)c2cc(Cl)ccc2Cl)nc1	nt	nt	nt	nt	106	nt	nt
COc1ccc(CC(=O)N(C)Cc2cccc(OC)c2OC)cc1S(=O)(=O)N1CCOCC1	nt	nt	nt	nt	98	nt	nt
NS(=O)(=O)c1ccc(CCNC(=O)CCCNC(=O)c2ccc(Cl)cc2)cc1	nt	nt	nt	nt	67*	nt	98
CCOC(=O)C1CCN(S(=O)(=O)c2cc(Cl)c(C)cc2OC)CC1	-6	1	10	1.1	92	0.9	98
Cc1cc(C(=O)CN2CCCCC2)c(C)n1-c1ccc(F)cc1	-5	0	3	1	86	0.9	nt
Cn1c(CN2CCOCC2)c(C#N)c2ccccc21	2	1	2	1	60*	0.9	100
COc1ccc(/C=C/C(=O)Oc2ccc(C)cc2)cc1	nt	nt	nt	nt	102	nt	nt
SMILES	FLuc inhib CS	ABCB1 inh	ABCG2 inh	FLuc act counter	ABCB6 inh 2	Diaph act CS	ABCB6 blocker 1
CS(=O)(=O)N(CC(=O)N1CCCC1)c1cccc(C(F)(F)F)c1	nt	nt	nt	nt	95	nt	nt
O=C(N/N=C/c1ccco1)c1ccncc1	1	0	1	1	107	1	nt
CCCc1cc(=O)oc2cc(C)cc(OCC(=O)NCc3ccncc3)c12	nt	nt	nt	nt	100	nt	nt
Cc1cc(C)nc(NS(=O)(=O)c2cccs2)c1	-3	1	4	1	69*	0.9	97
CCN1CCN(c2ccc(NC(=O)c3cc(OC)c(OC)c(OC)c3)cc2)CC1	nt	nt	nt	nt	95	nt	nt
Cc1c(Cl)cccc1NC(=O)CNC(=O)C1CCN(C(=O)Nc2ccccc2)CC1	nt	nt	nt	nt	97	nt	nt
Cc1nc2c(C(=O)N3CCOCC3)cnn2c(C)c1Cc1cccc(Cl)c1	-3	0	-2	1	nt	0.9	98
CC(=O)NCc1ccc(C(=O)CN2C(=O)NC3(CCCCC3C)C2=O)s1 (centres undefined)	nt	nt	nt	nt	97	nt	nt
O=C(c1ccco1)N1CCN(c2ncnc3c2nnn3Cc2ccccc2Cl)CC1	-4	3	8	1	95	1.1	nt
O=c1[nH]cnc2cc(-c3ccccc3)sc12	49	0	4	0.5	103	1	nt
CC1CC(C)CN(C(=O)CCc2nnc3ccc(N4CCCCC4)nn23)C1 (centres undefined)	nt	nt	nt	nt	97	nt	98
CC(C)Oc1ccccc1C1(c2ccccc2)NC(=O)NC1=O (centres undefined)	nt	nt	nt	nt	95	nt	nt
Cc1cccn2c(=O)c3cc(S(=O)(=O)c4ccc(F)cc4)c(=N)n(Cc4ccco4)c3nc12	nt	nt	nt	nt	95	nt	nt
COc1ccc(NC(=O)c2cc(CN3C(=O)c4ccccc4C3=O)ccc2OC)cn1	1	1	1	1	70*	0.8	102
COc1ccc(/C=C/c2nnc(NC(C)=O)s2)cc1	nt	nt	nt	nt	93	nt	nt
CC1C(=O)Nc2ccccc2N1C(=O)C1CC1 (centres undefined)	-8	0	0	1.1	72*	0.9	100
CCN(C(=O)c1cccc(NC(=O)c2ccccc2)c1)C1CCCCC1	nt	nt	nt	nt	101	nt	nt
Cc1ccc(C(=O)Nc2cnc3ccccn3c2=O)cc1	16	0	2	0.8	96	0.8	nt
N/C(=N\OC(=O)c1cccc2ccccc12)c1ccccn1	nt	nt	nt	nt	90	nt	nt
C=CC[C@@H](CC(=O)N[C@H](CO)Cc1ccccc1)C(=O)NCCOC(=O)[C@@H](CC=C)CC(=O)OC(C)(C)C	nt	nt	nt	nt	97	nt	nt
Cn1c(=O)c2ncn(C)c2n(C)c1=O	nt	nt	nt	nt	98	nt	nt
